Source: article PMC3748600 (Chembiochem : a European journal of chemical biology, 2012)

How the values were obtained:
[1] = test system: human cannabinoid receptor CB1; conditions: cited from earlier work
[2] = test system: a different cell line; conditions: cited from earlier work
[3] = test system: MCF7 breast cancer cells; experiment: Cell viability assay; assay type: cell-based; conditions: up to 100 μM, 48 h, MTT
Method in brief: (§1)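 Cells grown in DMEM with 10% FBS at 37 °C, 5% CO2. Seeded at 10,500 cells/well (MCF7) or 11,000 cells/well (HT-29). After 24 h, treated with various concentrations of the test compound or solvent control (1% EtOH). Viability was read by MTT after 48 h.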

[4] = target: T1, fatty acid amide hydrolase (FAAH) (Homo sapiens, UniProt O00519); experiment: FAAH inhibitor enzyme assay; assay type: biochemical; conditions: tested at 10 and 100 μM
T1 sequence (O00519 1-579): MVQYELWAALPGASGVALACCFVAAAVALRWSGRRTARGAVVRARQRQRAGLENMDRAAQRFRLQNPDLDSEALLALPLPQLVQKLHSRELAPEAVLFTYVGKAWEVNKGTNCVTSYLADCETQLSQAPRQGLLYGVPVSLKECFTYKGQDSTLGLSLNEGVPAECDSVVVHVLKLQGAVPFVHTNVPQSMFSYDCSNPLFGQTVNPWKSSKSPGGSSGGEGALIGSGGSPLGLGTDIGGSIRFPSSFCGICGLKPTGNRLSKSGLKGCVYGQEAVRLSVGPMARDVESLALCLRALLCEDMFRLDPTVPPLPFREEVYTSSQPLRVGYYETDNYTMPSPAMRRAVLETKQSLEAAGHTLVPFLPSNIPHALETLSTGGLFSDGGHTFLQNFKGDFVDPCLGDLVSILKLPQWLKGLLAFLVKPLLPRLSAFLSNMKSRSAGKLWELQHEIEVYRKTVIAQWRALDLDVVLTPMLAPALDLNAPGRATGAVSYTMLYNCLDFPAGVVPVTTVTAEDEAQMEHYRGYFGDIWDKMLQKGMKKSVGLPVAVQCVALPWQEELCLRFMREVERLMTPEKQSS
Method in brief: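 Kit FAAH enzyme was preincubated in assay buffer with the test compound (10 and 100 μM) or solvent control. The reaction was started with AMC arachidonoyl amide substrate (20 μM final) and run for 30 min at 37 °C. Fluorescence was read at ex 350 nm / em 455 nm.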

[5] = test system: NO production in RAW 264.7 mouse macrophage cells; experiment: NO assay in LPS-induced RAW 264.7 macrophages; assay type: cell-based; conditions: read-out: IC50, inhibition of NO production; LPS-induced RAW 264.7, 24 h
Method in brief: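 Mouse RAW 264.7 cells in DMEM with 10% FBS, 5% CO2, seeded at 2 × 10^4 cells/well. After 24 h, test compound or solvent control (1% EtOH) was added, then LPS (0.5 μg/mL). Medium nitrite was measured after 24 h by Griess reagent: sulfanilamide, then naphthylethylenediamine-HCl, 5 min each at RT in the dark, A540. Quantified against a 0–100 μM nitrite standard curve; duplicates.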

[6] = target: T2, CB2 receptor (Homo sapiens, UniProt P34972); experiment: cAMP functional assay, forskolin-stimulated, CHO-K1 cells expressing CB2; assay type: cell-based; conditions: through CB2 receptor
T2 sequence (P34972 whole entry): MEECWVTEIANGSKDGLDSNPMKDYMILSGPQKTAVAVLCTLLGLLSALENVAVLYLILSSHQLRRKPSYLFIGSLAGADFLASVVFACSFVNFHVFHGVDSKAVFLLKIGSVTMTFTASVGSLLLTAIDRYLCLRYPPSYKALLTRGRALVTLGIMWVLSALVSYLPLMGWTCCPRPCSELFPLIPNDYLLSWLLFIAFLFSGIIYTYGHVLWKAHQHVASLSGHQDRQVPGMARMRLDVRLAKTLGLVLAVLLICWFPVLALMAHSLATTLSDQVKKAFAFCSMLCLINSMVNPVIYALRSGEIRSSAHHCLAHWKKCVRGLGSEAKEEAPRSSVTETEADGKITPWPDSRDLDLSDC

[7] = target: T2, CB2 receptor; experiment: Cannabinoid CB2 receptor binding assay; conditions: read-out: CB2 Ki; human recombinant CB2 in HEK-293 cells, [3H]CP-55940 0.5 nM
[8] = test system: HT-29 colon adenocarcinoma cells; experiment: Cell viability assay; assay type: cell-based; conditions: 48 h, MTT
Method in brief: as §1

[9] = target: T3, CB1 receptor (Homo sapiens, UniProt P21554); experiment: Cannabinoid CB1 receptor binding assay; conditions: read-out: CB1 Ki; human recombinant CB1 in HEK-293 cells, [3H]CP-55940 0.5 nM
T3 sequence (P21554 whole entry): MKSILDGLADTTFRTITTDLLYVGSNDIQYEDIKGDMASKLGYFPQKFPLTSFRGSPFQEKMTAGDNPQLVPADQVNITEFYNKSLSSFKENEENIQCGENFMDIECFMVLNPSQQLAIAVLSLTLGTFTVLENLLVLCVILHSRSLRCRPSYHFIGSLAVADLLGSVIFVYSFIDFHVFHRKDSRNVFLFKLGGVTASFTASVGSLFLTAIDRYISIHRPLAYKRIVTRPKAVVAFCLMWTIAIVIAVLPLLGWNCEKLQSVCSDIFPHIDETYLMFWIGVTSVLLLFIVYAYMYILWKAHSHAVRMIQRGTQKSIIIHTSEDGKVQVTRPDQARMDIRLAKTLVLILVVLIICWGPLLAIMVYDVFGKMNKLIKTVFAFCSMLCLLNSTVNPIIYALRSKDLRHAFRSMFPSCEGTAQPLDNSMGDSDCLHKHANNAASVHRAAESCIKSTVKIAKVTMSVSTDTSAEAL

[10] = target: T3, CB1 receptor; experiment: cAMP functional assay, forskolin-stimulated, CHO-K1 cells expressing CB1; assay type: cell-based; conditions: through CB1 receptor
[11] = test system: RAW 264.7 cells; experiment: Cellular viability of RAW 264.7 macrophages; assay type: cell-based, mouse; conditions: RAW 264.7, up to 25 μM

SMILES	Selectivity for the CB1 receptor over CB2 ([1]; human CB1 vs CB2 binding)	Ki ([1]; read-out: CB1 Ki, human CB1) [µM]	Cytotoxic properties [2]	Cytotoxicity against MCF7 [3]	FAAH inhibition [4]	IC50 [5] [µM]	Functional mode at CB2 (inhibition of forskolin-stimulated cAMP accumulation) [6]	Ki [7] [µM]	Cytotoxicity against HT-29 ([8]; up to 100 μM)	Ki [9] [µM]	Functional mode at CB1 (inhibition of forskolin-stimulated cAMP accumulation) [10]	IC50 ([8]; read-out: IC50, cytotoxicity to HT-29 cells) [µM]	Effect on cellular viability [11]
CCCCCCCCCCCCC/C=C/CCC(=O)N(C)[C@H](CO)COC [Compound 4, serinolamide A]	more than 5 fold	1.3	showed some cytotoxic properties										
CCCCCCCCCCCCC/C=C/CCC(=O)N[C@H](CO)COC [Compound 5, Serinolamide B]				failed to show significant cytotoxicity	no considerable inhibitory effects	> 25	cannabinoid receptor agonists	5.2	failed to show significant cytotoxicity	16.4	cannabinoid receptor agonists		
CCCCCCC[C@@H](C/C=C/CCC(=O)N(C)C/C(=C/Cl)C/C(=C\C(=O)N1CC(O)CC1=O)OC)OC (stereo partly shown) [Compound 6, malyngamide B]					no considerable inhibitory effects	6.2	cannabinoid receptor agonists	2.6		3.6	cannabinoid receptor agonists	26	without affecting cellular viability
